Series [1] concerns the target T1, CYP26B1 (Homo sapiens, UniProt Q9NR63).
T1 sequence (Q9NR63 1-512): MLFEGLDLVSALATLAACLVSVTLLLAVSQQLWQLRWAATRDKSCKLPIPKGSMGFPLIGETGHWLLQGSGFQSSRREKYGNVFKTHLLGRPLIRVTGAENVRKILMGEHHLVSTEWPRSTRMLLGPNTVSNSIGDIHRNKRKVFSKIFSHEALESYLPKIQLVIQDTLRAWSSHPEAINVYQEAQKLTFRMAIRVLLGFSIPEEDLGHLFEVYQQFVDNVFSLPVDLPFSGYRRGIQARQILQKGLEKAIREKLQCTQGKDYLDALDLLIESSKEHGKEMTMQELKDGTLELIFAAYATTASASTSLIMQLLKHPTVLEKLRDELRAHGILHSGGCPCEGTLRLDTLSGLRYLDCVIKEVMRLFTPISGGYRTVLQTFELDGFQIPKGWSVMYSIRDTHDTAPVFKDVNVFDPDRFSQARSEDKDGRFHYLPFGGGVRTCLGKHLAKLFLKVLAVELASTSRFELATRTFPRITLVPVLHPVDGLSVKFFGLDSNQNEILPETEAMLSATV
Put plainly: Depletion of 4-OH-RA, 18-OH-RA and 4-oxo-RA by recombinant CYP26B1. The settings on record: 200 nM initial substrate, mono-exponential decay. It is filed as in vitro ADME.

In series [2] the target is T2, CYP26A1 (Homo sapiens, UniProt O43174).
T2 sequence (O43174 1-497): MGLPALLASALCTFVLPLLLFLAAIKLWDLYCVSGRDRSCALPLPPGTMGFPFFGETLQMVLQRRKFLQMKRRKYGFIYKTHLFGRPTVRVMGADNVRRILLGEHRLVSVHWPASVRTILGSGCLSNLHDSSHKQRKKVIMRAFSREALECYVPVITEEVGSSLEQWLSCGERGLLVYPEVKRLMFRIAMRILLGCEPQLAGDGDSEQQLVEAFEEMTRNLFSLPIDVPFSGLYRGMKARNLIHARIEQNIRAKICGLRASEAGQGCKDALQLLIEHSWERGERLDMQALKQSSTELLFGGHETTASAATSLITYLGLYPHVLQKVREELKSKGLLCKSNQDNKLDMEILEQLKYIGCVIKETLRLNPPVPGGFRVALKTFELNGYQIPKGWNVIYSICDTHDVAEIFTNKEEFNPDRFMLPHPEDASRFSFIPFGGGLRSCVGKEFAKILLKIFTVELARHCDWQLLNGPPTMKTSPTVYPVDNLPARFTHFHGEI
Put plainly: Depletion of 4-OH-RA, 18-OH-RA and 4-oxo-RA by recombinant CYP26A1. The conditions noted are these: for kdep (depletion rate constant): CYP26A1, 200 nM initial substrate, mono-exponential decay; for fold efficiency of CYP26A1 over CYP26B1 in depleting substrate: CYP26A1 vs CYP26B1. It is filed as in vitro ADME.

Series [3] has as its target T2, CYP26A1. Nature of the series: Kinetics of 4-OH-RA and 18-OH-RA formation from atRA by recombinant CYP26A1.
Series [4] deals with T1, CYP26B1. Put plainly: Kinetics of 4-OH-RA and 18-OH-RA formation from atRA by recombinant CYP26B1. The settings on record: substrate atRA.
In the next series the test system is CYP3As and CYP2C8. The settings on record: by CYP3As and CYP2C8; cited from earlier work.
A further series has as its target T3, purified CYP26B1 (Homo sapiens, UniProt Q9NR63).
T3 sequence (Q9NR63 1-512): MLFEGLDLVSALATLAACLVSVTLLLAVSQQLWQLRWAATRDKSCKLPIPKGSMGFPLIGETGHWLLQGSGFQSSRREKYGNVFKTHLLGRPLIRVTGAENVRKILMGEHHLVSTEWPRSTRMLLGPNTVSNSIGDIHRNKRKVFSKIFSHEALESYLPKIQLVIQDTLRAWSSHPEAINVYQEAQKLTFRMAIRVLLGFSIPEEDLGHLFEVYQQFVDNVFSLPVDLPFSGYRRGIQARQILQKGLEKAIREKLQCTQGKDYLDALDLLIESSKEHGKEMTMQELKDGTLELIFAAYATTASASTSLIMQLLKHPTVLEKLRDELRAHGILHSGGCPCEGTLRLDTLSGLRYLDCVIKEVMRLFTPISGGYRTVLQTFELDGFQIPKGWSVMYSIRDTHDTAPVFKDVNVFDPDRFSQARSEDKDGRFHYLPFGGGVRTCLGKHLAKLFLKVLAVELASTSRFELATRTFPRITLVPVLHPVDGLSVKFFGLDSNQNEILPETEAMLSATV
Nature of the series: Ligand-induced binding spectra with purified CYP26B1. An outline of the steps: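 Human CYP26B1 expressed in Sf9 insect cells, solubilized with NP40 and cholate, and purified on a Talon cobalt affinity column. Active P450 was quantified by CO difference spectrum. Enzyme at 235 pmol/mL in 100 mM KPi (pH 7.4) with 20% glycerol; absolute spectrum recorded first. Test ligand was added to test and reference cuvettes in 12.5 nM steps until saturation and maximal absorbance change.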

Substrate in series [5]: CC1=C(/C=C/C(C)=C/C=C/C(C)=C/C(=O)O)C(C)(C)CCC1
Nature of the series: cells, lysate or membranes named. The conditions noted are these: other: substrate atRA, 37.0 °C.

In the case of `CC1=C(/C=C/C(C)=C/C=C/C(C)=C/C(=O)O)C(C)(C)CCC1O` (centres unmarked) [4-OH-RA], the “kdep (depletion rate constant)” value at CYP26B1 [1] came to 0.0005 ± 0.00017 s⁻¹; on CYP26A1 [2] it was 0.00167 ± 0.00017 s⁻¹. In addition, the “fold efficiency of CYP26A1 over CYP26B1 in depleting substrate” value at CYP26A1 [2] is on record as 2–4 fold.
For `CC1=C(/C=C/C(C)=C/C=C/C(C)=C/C(=O)O)C(C)(C)CCC1=O` [4-oxo-RA], in that order: 0.00033 ± 0 s⁻¹, 0.00083 ± 0.00017 s⁻¹ and 2–4 fold.
For `CC(/C=C/C1=C(CO)CCCC1(C)C)=C\C=C\C(C)=C\C(=O)O` [18-OH-RA, 18-hydroxyretinoic acid], in that order: 0.0005 ± 0.00017 s⁻¹, 0.002 ± 0.00017 s⁻¹ and 2–4 fold.
As for `CC1=C(/C=C/C(C)=C/C=C/C(C)=C/C(=O)O)C(C)(C)CCC1` [atRA, All-trans-retinoic acid], the “fold efficiency of CYP26A1 over CYP26B1 in overall depletion of atRA” value at CYP26A1 [3] (formation of multiple primary metabolites (4-OH-RA, 18-OH-RA and 16-OH-RA)) was “approximately 20 fold”. Further, the “Km for CYP26A1 relative to CYP26B1” value on CYP26A1 [3] (substrate atRA) is recorded as “two-fold higher”. Further, at CYP26A1 [3] (substrate atRA, CYP26A1), the “Clint, 4-OH RA formation” value came out at 190 µL/min/pmol P450; the “Clint, 18-OH RA formation” value was 102 µL/min/pmol P450; the “Vmax, 4-OH RA formation” value came to 9.5 ± 2.2 pmol/min/pmol P450; the “Vmax, 18-OH RA formation” value stood at 5.0 ± 0.5 pmol/min/pmol P450. For the same molecule, the “lower Vmax for 18-OH-RA formation compared to 4-OH-RA formation” value at CYP26A1 [3] (substrate atRA, CYP26A1) stood at 45%. Besides, at CYP26B1 [4], the “18-OH-RA formation by CYP26B1” value is given as “could be detected but the formation was insufficient to determine kinetic constants”; the “Vmax of CYP26B1 mediated 4-OH-RA formation relative to CYP26A1” value amounted to 10%; the “fold higher intrinsic clearance by CYP26B1 than by CYP3A4 and CYP2C8” value is recorded as “approximately 100 fold”. Moreover, at CYP26B1 [4] (CYP26B1), the “Clint, 4-OH RA formation” value is 43 µL/min/pmol P450 and the “Vmax, 4-OH RA formation” value came out at 0.81 ± 0.2 pmol/min/pmol P450. Also, in the series on CYP3As and CYP2C8, the “Vmax for atRA hydroxylation” value is on record as 2–5 pmol/min/pmol P450 and the “intrinsic clearance of atRA metabolism” value is 0.2–0.4 µL/min/pmol P450. The “binding of atRA with CYP26B1 (magnitude of difference spectrum)” value at purified CYP26B1 (atRA concentration dependent) is listed as “tight binding”. Also, the “ligand-induced difference spectrum type” value at purified CYP26B1 (purified CYP26B1 235 pmol/mL, atRA 10 nM to 500 nM, low-to-high spin shift of heme iron) is given as “type I difference spectrum”.

B1: CYP26A1 (Homo sapiens) (protein)
chain: MGLPALLASALCTFVLPLLLFLAAIKLWDLYCVSGRDRSCALPLPPGTMGFPFFGETLQMVLQRRKFLQMKRRKYGFIYKTHLFGRPTVRVMGADNVRRILLGEHRLVSVHWPASVRTILGSGCLSNLHDSSHKQRKKVIMRAFSREALECYVPVITEEVGSSLEQWLSCGERGLLVYPEVKRLMFRIAMRILLGCEPQLAGDGDSEQQLVEAFEEMTRNLFSLPIDVPFSGLYRGMKARNLIHARIEQNIRAKICGLRASEAGQGCKDALQLLIEHSWERGERLDMQALKQSSTELLFGGHETTASAATSLITYLGLYPHVLQKVREELKSKGLLCKSNQDNKLDMEILEQLKYIGCVIKETLRLNPPVPGGFRVALKTFELNGYQIPKGWNVIYSICDTHDVAEIFTNKEEFNPDRFMLPHPEDASRFSFIPFGGGLRSCVGKEFAKILLKIFTVELARHCDWQLLNGPPTMKTSPTVYPVDNLPARFTHFHGEI
With B1, the kcat in series [5] (CYP26A1) was 10 pmol/min/pmol P450; in series [5] (CYP26A1, abstract), 10 pmol/min/pmol.

B2: CYP26B1 (Homo sapiens) (protein)
chain: MLFEGLDLVSALATLAACLVSVTLLLAVSQQLWQLRWAATRDKSCKLPIPKGSMGFPLIGETGHWLLQGSGFQSSRREKYGNVFKTHLLGRPLIRVTGAENVRKILMGEHHLVSTEWPRSTRMLLGPNTVSNSIGDIHRNKRKVFSKIFSHEALESYLPKIQLVIQDTLRAWSSHPEAINVYQEAQKLTFRMAIRVLLGFSIPEEDLGHLFEVYQQFVDNVFSLPVDLPFSGYRRGIQARQILQKGLEKAIREKLQCTQGKDYLDALDLLIESSKEHGKEMTMQELKDGTLELIFAAYATTASASTSLIMQLLKHPTVLEKLRDELRAHGILHSGGCPCEGTLRLDTLSGLRYLDCVIKEVMRLFTPISGGYRTVLQTFELDGFQIPKGWSVMYSIRDTHDTAPVFKDVNVFDPDRFSQARSEDKDGRFHYLPFGGGVRTCLGKHLAKLFLKVLAVELASTSRFELATRTFPRITLVPVLHPVDGLSVKFFGLDSNQNEILPETEAMLSATV
For the molecule B2, the kcat in series [5] (CYP26B1) is on record as 0.8 pmol/min/pmol P450; in series [5] (CYP26B1, abstract), 0.8 pmol/min/pmol.

The values above are taken from publication PMC3229621 (Biochemical pharmacology, 2011).
